Test [1] concerns MB49-I. The test is described as follows: (§1) Antiinflammatory activity against mouse MB49-I cells assessed as inhibition of IFN-gamma/TNFalpha-NO production pretreated at 10 uM after 24 hrs by Griess reaction relative to vehicle treated control. The class given is functional. In outline:
(§2)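 Cells seeded at 25 × 10³ per well, pretreated 3 h with test agents, washed twice with 10% FBS RPMI-1640, then stimulated 24 h with IFNγ plus TNFα. NO was quantified as nitrite using the Griess reaction (sulfanilic acid diazotization coupled to N-(1-naphthyl)ethylenediamine), absorbance at 548 nm, compared with cytokine-only control cells.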
In general terms: Griess reagent forms a coloured azo dye with nitrite.

Test [2] relates to MB49-I. The test is described as follows: (§3) Antiinflammatory activity against mouse MB49-I cells assessed as inhibition of IFN-gamma/TNFalpha-NO production pretreated at 50 uM after 24 hrs by Griess reaction relative to vehicle treated control. In kind it is functional. An outline of the steps:
as §2

The test system of test [3] is THP-1. The experiment in a line: Reduction in IFN-gamma-induced STAT1 phosphorylation in human THP1 cells assessed as fold decrease at 10 uM after 30 mins by densitometric analysis relative to vehicle treated control. The class given is functional. The following applies: THP-1, 0.5 h. In outline: (§4)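 PMA-differentiated THP1 macrophages at 750 × 10³ cells/mL were pretreated 30 min with DMSO or compound at 10 or 50 μM, washed, then harvested immediately or after 30 min of 50 U/mL IFNγ (pSTAT1) or 25 ng/mL IL6 (pSTAT3). Lysates were run on reducing SDS-PAGE and immunoblotted for pSTAT1/pSTAT3, with blots reprobed for total STAT; phosphorylation was expressed as fold induction.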

Test [4] has as its system THP-1. The test is described as follows: Reduction in IFN-gamma-induced STAT1 phosphorylation in human THP1 cells assessed as fold decrease at 50 uM after 30 mins by densitometric analysis relative to vehicle treated control. The class given is functional. The following applies: THP-1, 0.5 h. In outline:
as §4

Test [5] concerns THP-1. The experiment in a line: Reduction in IL6-induced STAT3 phosphorylation in human THP1 cells assessed as fold decrease at 10 uM after 30 mins by densitometric analysis relative to vehicle treated control. The class given is functional. The note with it: THP-1, 0.5 h. In outline:
as §4

Test [6] relates to THP-1. The experiment in a line: Reduction in IL6-induced STAT3 phosphorylation in human THP1 cells assessed as fold decrease at 50 uM after 30 mins by densitometric analysis relative to vehicle treated control. In kind it is functional. The note with it: THP-1, 0.5 h. In outline:
as §4

Test [7] can be described thus: Reduction in IFN-gamma-induced MHC2 expression in human THP1 cells assessed as fold decrease pretreated at 10 uM after 48 hrs by flow cytometry relative to vehicle treated control. In kind it is functional, cell-based. The note with it: THP-1. An outline of the steps: (§5)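 PMA-differentiated GFP-THP1 macrophages at 750 × 10⁴ cells/mL were pretreated 3 h with DMSO or compound, then left untreated or stimulated 48 h with 50 U/mL IFNγ. Surface CD40 and MHC-II were quantified by flow cytometry as fold change versus resting cells.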
On the technique in general: Flow cytometry measures light scatter and fluorescence of single cells or particles in a stream.

A short description of test [8]: Reduction in IFN-gamma-induced CD40 expression in human THP1 cells assessed as fold decrease pretreated at 10 uM after 48 hrs by flow cytometry relative to vehicle treated control. In kind it is functional, cell-based. The note with it: THP-1. An outline of the steps: as §5
For test [9], the system named is J774.A1. The test is described as follows: Reduction in IFN-gamma/TNFalpha-induced NO production in mouse J774A.1 cells pretreated at 10 uM measured for 24 hrs by Griess reaction relative to vehicle treated control. The class given is functional. An outline of the steps:
as §2

The subject of test [10] is J774.A1. The experiment in a line: Reduction in IFN-gamma/TNFalpha-induced NO production in mouse J774A.1 cells pretreated at 50 uM measured for 24 hrs by Griess reaction relative to vehicle treated control. In kind it is functional. In outline:
as §2

The subject of test [11] is MB49-I. The test is described as follows: Antiproliferative activity against mouse MB49-I cells assessed as induction of IFN-gamma/TNFalpha-induced loss of cell viability at 10 uM after 24 hrs by MTT assay relative to control. In kind it is functional, cell-based. An outline of the steps:
(§6)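 MB49-I cells plated at 5 × 10³ per well and cultured 24 h. Pretreated 3 h with DMSO or compound at 0–50 μM, then incubated 24 h with or without IFNγ plus TNFα. MTT added for 3 h, solubilized overnight in 10% SDS/10 mM HCl, and absorbance read at 580 nm.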

Test [12] is described as follows: (§7) Antiproliferative activity against mouse MB49-I cells assessed as induction of IFN-gamma/TNFalpha-induced loss of cell viability at 25 uM after 24 hrs by MTT assay relative to control. In kind it is functional. An outline of the steps:
as §6
On the technique in general: Tetrazolium assays rely on reduction of a dye to a coloured formazan, in cell work by metabolically active cells.

A short description of test [13]: (§8) Antiproliferative activity against mouse MB49-I cells assessed as induction of IFN-gamma/TNFalpha-induced loss of cell viability at 37.5 uM after 24 hrs by MTT assay relative to control. The class given is functional. An outline of the steps: as §6
Test [14] is described as follows: (§9) Antiproliferative activity against mouse MB49-I cells assessed as induction of IFN-gamma/TNFalpha-induced loss of cell viability at 50 uM after 24 hrs by MTT assay relative to control. In kind it is functional. An outline of the steps: as §6
A short description of test [15]: as §1. The class given is functional. In outline:
as §2

A short description of test [16]: as §3. In kind it is functional. An outline of the steps:
as §2

Test [17] is described as follows: Reduction in IFN-gamma-induced CD40 expression in human THP1 cells assessed as fold decrease pretreated at 25 uM after 48 hrs by flow cytometry relative to vehicle treated control. In kind it is functional, cell-based. The note with it: THP-1. An outline of the steps:
as §5

A short description of test [18]: Reduction in IFN-gamma-induced MHC2 expression in human THP1 cells assessed as fold decrease pretreated at 25 uM after 48 hrs by flow cytometry relative to vehicle treated control. In kind it is functional, cell-based. The note with it: THP-1. An outline of the steps:
as §5

Test [19] deals with MB49-I. The description is as §7. In kind it is functional. In outline: as §6
For test [20], the system named is MB49-I. The test is described as §8. The class given is functional. In outline:
as §6

The test system of test [21] is MB49-I. The description is as §9. The class given is functional. An outline of the steps:
as §6

Activity calls are given as the source filed them. The rule behind the calls is not given here.

A word on the inhibition: it is how much of the control response was suppressed.

Regarding `CC(C)(C)OC(=O)NNC(=O)c1ccccc1`, the outcome in the test on MB49-I [1] and in the test with MB49-I [2] was inactive.

Consider `O=C(O)c1ccc(N2C(=O)C=CC2=O)cc1`, for which the inhibition entry in the test on MB49-I [1] and in the test on MB49-I [2] was “inactive” in each case.

With `O=C1C=CC(=O)O1`, the inhibition result with MB49-I [1] and in the test with MB49-I [2] was “inactive” throughout.

`O=C1C=CC(=O)N1c1ccccc1`: the inhibition result with MB49-I [1] and in the test with MB49-I [2] was “inactive” throughout.

For the compound `CC(C)(C)OC(=O)NNC(=O)c1ccc(N2C(=O)C=CC2=O)cc1`, the inhibition at 10 µM in the test on THP-1 [3] is 38%; with THP-1 [5], 64%; in the test on J774.A1 [9], 46%; in [15], 40%. The inhibition at 50 µM worked out at 71% in the test with THP-1 [4]; 85% in the test with THP-1 [6]; 91% in the test on J774.A1 [10]; 50% in test [14]; 81% in test [16]. The inhibition in test [7] is 49%; in [8], 87%. For the same compound, the result with MB49-I [11] was inactive. For the same compound, the inhibition at 25 µM in test [12] is 19%. For the same compound, the inhibition at 37.5 µM in test [13] was 45%.

For `Nc1ccc(C(=O)O)cc1`, the inhibition entry with MB49-I [1] and in the test with MB49-I [2] was “inactive” each time.

On to `NNC(=O)c1ccc(N2C(=O)C=CC2=O)cc1`, for which the inhibition at 10 µM was found to be 16% in the test with THP-1 [3], 15% in the test with THP-1 [5], 24% in the test on J774.A1 [9] and 21% in test [15]. The inhibition at 50 µM in the test on THP-1 [4] was 66%; in the test on THP-1 [6], 38%; with J774.A1 [10] it was 69%; in [16], 72%. Further, the values for the inhibition in test [17] and in [18] were 43% and 23%, respectively. Also, the result with MB49-I [11] was inactive. In addition, the inhibition entry with MB49-I [19], in the test with MB49-I [20] and in the test on MB49-I [21] was “inactive” each time.

In the case of `O=C(O)/C=C\C(=O)Nc1ccccc1`, the inhibition result in the test with MB49-I [1] and in the test on MB49-I [2] was “inactive” throughout.

Take `O=C(O)/C=C\C(=O)Nc1ccc(C(=O)O)cc1`: the inhibition result with MB49-I [1] and in the test with MB49-I [2] was “inactive” in each case.

The values are drawn from ChEMBL document CHEMBL3421612, “Identification of an anti-inflammatory derivative with anti-cancer potential: The impact of each of its structural components on inflammatory responses in macrophages and bladder cancer cells” (2015).
